Screens: PubChem, several laboratories
This is a sample that favours compounds with a hit; in the whole collection about 4.5% have one here.
MrgX1 ag: human MrgX1 receptor agonism, primary screen; B-score at 10 µM; AID 588627; 310,000 compounds, 0.44% hits; Q96LB2; MrgX1-HEK293 cells, Fluo-4 calcium fluorescence, agonist mode; hits give high values;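 active = calcium response B-score plate-corrected fluorescence ratio at least 3 library SD, with starting fluorescence B-score inside 5 SD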
Target sequence (Q96LB2 whole entry, looked up): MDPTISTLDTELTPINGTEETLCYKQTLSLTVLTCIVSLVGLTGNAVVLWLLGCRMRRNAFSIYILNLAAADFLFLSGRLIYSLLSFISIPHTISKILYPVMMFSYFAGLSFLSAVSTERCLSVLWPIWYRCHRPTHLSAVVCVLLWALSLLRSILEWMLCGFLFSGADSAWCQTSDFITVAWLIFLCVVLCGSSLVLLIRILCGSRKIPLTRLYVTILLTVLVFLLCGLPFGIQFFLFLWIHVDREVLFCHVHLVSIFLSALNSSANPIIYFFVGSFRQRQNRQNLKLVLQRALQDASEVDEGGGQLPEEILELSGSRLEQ
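System: HEK293 cells stably expressing human MrgX1 receptor; Dosing: test compound in the initial addition of three; Schedule: overnight plating, then 30 min 37 °C plus 30 min room-temperature dye loading; Detection: kinetic calcium dye fluorescence, Fluo-4 NW; Controls: per-plate positive and negative controls for Z′ factor.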
MrgX1 antagonist: antagonists of human MrgX1 receptor; AID 588676; 310,000 compounds, 1.3% hits; MRGX1-HEK293 calcium flux, Fluo-4, BAM8-22 antagonism; hits give low values; Q96LB2; B-score at 10 µM;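 active = calcium-response B-score plate-corrected more than 3 library SD below zero, starting fluorescence within 5 deviations, no agonist response on first addition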;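 note: peak minus trough fluorescence over baseline after final BAM8-22 challenge near maximal dose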
MrgX1 PAM: allosterically activates human MrgX1 receptor signaling. MrgX1-HEK293, Fluo-4 calcium flux, FDSS; hits give high values. B-score at 10 µM. 310,000 compounds, 0.63% hits. AID 588675;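 active = plate-corrected calcium response at least 3 library SD above typical, normal starting fluorescence, not activating the receptor alone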;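 note: compound read alongside a low EC10 to EC30 dose of BAM8-22 agonist; peak minus trough fluorescence over baseline measured at the second addition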
RGS4 inh: inhibitors of human RGS4; P49798; HEK293 M3R/RGS4 inducible, Fluo-4 calcium flux; hits give high values; triggered by carbachol at its EC20; B-score at 10 µM; 310,000 compounds, 0.45% hits; AID 463165;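 active = B-score, a plate-corrected calcium signal, over three deviations above library mean, with baseline fluorescence within five deviations of library mean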;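 note: RGS4 expression induced by doxycycline in cells with stable M3 receptor; B-score is computed from the integrated fluorescence ratio over baseline after carbachol; higher B-score means a larger calcium signal and so more RGS4 inhibition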
Target sequence (P49798 whole entry, looked up): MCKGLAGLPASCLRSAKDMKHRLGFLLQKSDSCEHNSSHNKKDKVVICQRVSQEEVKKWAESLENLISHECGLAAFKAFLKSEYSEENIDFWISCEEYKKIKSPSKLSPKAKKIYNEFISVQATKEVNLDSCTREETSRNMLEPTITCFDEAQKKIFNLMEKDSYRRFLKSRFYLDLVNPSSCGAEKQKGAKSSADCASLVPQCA
RGS4 pot: RGS4 potentiation or activation. HEK293 M3R/inducible RGS4, carbachol calcium flux Fluo4; hits give low values. 310,000 compounds, 0.92% hits. B-score at 10 µM;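 active = B-score of the integrated calcium signal more than 4 SD below the library mean, with starting fluorescence not abnormally high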;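 note: negative B-score means reduced calcium response which marks RGS4 activation or potentiation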
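Detection: kinetic calcium fluorescence imaging with Fluo4-AM dye, 2 µM / Material: HEK293 cells with stable M3R and inducible RGS4 / Schedule: recording 10 s baseline at 1 Hz, 100 s post-agonist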
PHOSPHO1 inh: PHOSPHO1 (human) inhibition | Q8TCT1 | recombinant PHOSPHO1, absorbance phosphatase assay | inhibition, % at 13.3 µM | 290,000 compounds, 1.1% hits | AID 1565; in the data active = inhibition above about 60%
Target sequence (Q8TCT1 whole entry, looked up): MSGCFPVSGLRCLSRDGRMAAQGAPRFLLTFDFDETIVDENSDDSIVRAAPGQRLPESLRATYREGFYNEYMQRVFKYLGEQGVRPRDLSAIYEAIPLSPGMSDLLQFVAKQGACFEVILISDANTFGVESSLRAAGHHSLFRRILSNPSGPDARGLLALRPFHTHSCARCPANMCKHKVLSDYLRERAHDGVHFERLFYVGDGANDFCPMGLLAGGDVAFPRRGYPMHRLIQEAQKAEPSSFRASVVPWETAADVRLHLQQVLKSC
MrgX1 antag conf: reconfirmed antagonist of human MrgX1 receptor signaling; MrgX1-HEK293, BAM8-22 calcium flux, Fluo-4; hits give low values; 2,300 compounds, 19% hits; shares compounds with MrgX1 antagonist; remaining BAM8-22 calcium response % of control (hits give low values), % at 10 µM;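 active = remaining agonist calcium response no higher than 100% minus 3 SD of agonist-only control wells, with starting fluorescence near control levels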;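 note: agonist BAM8-22 given at a near maximal EC90 to ECmax level; peak minus minimum fluorescence divided by baseline after agonist addition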
HEK293 Ca flux: counter-screen for MrgX1 antagonists: effect in parental HEK293 cells; shares compounds with MrgX1 antagonist; Fluo-4 calcium fluorescence, FDSS; fluorescence ratio F(max-min)/F0 at 10 µM; 4,000 compounds, 2% hits;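 active = duplicate-averaged calcium fluorescence ratio at least three times the standard deviation of buffer wells, a nonspecific response in parental cells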
HEK293 Ca counter: MrgX1 allosteric activator counter-screen hit in parental HEK293 cells. 4,000 compounds, 0.4% hits. fluorescence ratio F(max-min)/F0 at 10 µM. shares compounds with MrgX1 antagonist. parental HEK293 calcium flux, Fluo-4 fluorescence ratio; hits give high values;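 active = calcium fluorescence ratio, averaged over duplicates, at least 3 SD of the buffer-well ratio, meaning a nonspecific response in receptor-free cells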;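 note: untransfected parental HEK293 lacking MrgX1 used as counterscreen for MrgX1 allosteric activators; fluorescence change taken during the second addition on a kinetic imager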
HEK293 Ca cntr2: activity in parental HEK293 cells lacking MrgX1 receptor; shares compounds with MrgX1 antagonist; fluorescence ratio F(max-min)/F0 at 10 µM; Fluo-4 calcium fluorescence (FDSS); hits give high values; AID 624115; 4,000 compounds, 8.7% hits;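 active = calcium fluorescence ratio at least three times the spread of buffer wells, meaning a non-specific response in parental cells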
A number is an active result.

What do the screens show for `NC(=O)COC(=O)/C=C/c1cccc(Br)c1`?
MrgX1 ag: inactive; MrgX1 antagonist: inactive; MrgX1 PAM: inactive; RGS4 inh: inactive; RGS4 pot: inactive; PHOSPHO1 inh: inactive

What do the screens show for `c1ccc(CNc2ncnc3c2cnn3-c2ccccc2)cc1`?
MrgX1 ag: inactive; MrgX1 antagonist: inactive; MrgX1 PAM: inactive; RGS4 inh: inactive; RGS4 pot: inactive; PHOSPHO1 inh: inactive

What do the screens show for `O=C1CCCC2=C1Sc1ccccc1N2`?
MrgX1 ag: inactive; MrgX1 antagonist: -4.79; MrgX1 PAM: inactive; RGS4 inh: inactive; RGS4 pot: inactive; PHOSPHO1 inh: inactive; MrgX1 antag conf: inactive; HEK293 Ca flux: inactive; HEK293 Ca counter: inactive; HEK293 Ca cntr2: inactive

Results for COc1ccc(CCNC(=O)c2ccc(OC)c(OC)c2)cc1OC ?
MrgX1 ag: inactive; MrgX1 antagonist: -6.76; MrgX1 PAM: inactive; RGS4 inh: inactive; RGS4 pot: inactive; PHOSPHO1 inh: inactive; MrgX1 antag conf: inactive; HEK293 Ca flux: inactive; HEK293 Ca counter: inactive; HEK293 Ca cntr2: inactive

How did CCCCNc1nc(CC(C)=O)ns1 do in these assays?
MrgX1 ag: inactive; MrgX1 antagonist: -6.57; MrgX1 PAM: inactive; RGS4 inh: inactive; RGS4 pot: inactive; PHOSPHO1 inh: inactive; MrgX1 antag conf: inactive; HEK293 Ca flux: inactive; HEK293 Ca counter: inactive; HEK293 Ca cntr2: inactive

What do the screens show for `O=C(COc1ncnc2sccc12)NC1CCCc2ccccc21` (stereo not drawn)?
MrgX1 ag: inactive; MrgX1 antagonist: -7.4; MrgX1 PAM: inactive; RGS4 inh: inactive; RGS4 pot: inactive; PHOSPHO1 inh: inactive; MrgX1 antag conf: 80%; HEK293 Ca flux: inactive; HEK293 Ca counter: inactive; HEK293 Ca cntr2: inactive

Results for COc1ccccc1NC(=O)NCCN1C(=O)C2C3C=CC(C3)C2C1=O (stereo not drawn) ?
MrgX1 ag: inactive; MrgX1 antagonist: -7.6; MrgX1 PAM: inactive; RGS4 inh: inactive; RGS4 pot: inactive; PHOSPHO1 inh: inactive; MrgX1 antag conf: inactive; HEK293 Ca flux: inactive; HEK293 Ca counter: inactive; HEK293 Ca cntr2: inactive

What do the screens show for `COc1ccc(CCN2CC(C(=O)NCCc3ccccc3C)CCC2=O)cc1` (stereo not drawn)?
MrgX1 ag: inactive; MrgX1 antagonist: inactive; MrgX1 PAM: inactive; RGS4 inh: inactive; RGS4 pot: inactive; PHOSPHO1 inh: inactive

How did COc1cccc(Nc2nc(NCC3CCCO3)c3ccccc3n2)c1 (stereo not drawn) do in these assays?
MrgX1 ag: inactive; MrgX1 antagonist: -6.1; MrgX1 PAM: inactive; RGS4 inh: inactive; RGS4 pot: inactive; PHOSPHO1 inh: inactive; MrgX1 antag conf: 20.4%; HEK293 Ca flux: inactive; HEK293 Ca counter: inactive; HEK293 Ca cntr2: inactive

What do the screens show for `O=C(CC1SC(=NCCc2ccccc2)N(/N=C/c2cccs2)C1=O)Nc1ccc(Cl)cc1` (stereo not drawn)?
MrgX1 ag: inactive; MrgX1 antagonist: inactive; MrgX1 PAM: inactive; RGS4 inh: inactive; RGS4 pot: inactive; PHOSPHO1 inh: inactive

How did COC(=O)c1sc(=S)n(-c2ccccc2OC)c1N do in these assays?
MrgX1 ag: inactive; MrgX1 antagonist: inactive; MrgX1 PAM: inactive; RGS4 inh: inactive; RGS4 pot: inactive; PHOSPHO1 inh: inactive

Results for Cc1ccc(C(CNS(=O)(=O)c2ccc(Cl)cc2)N2CCN(C)CC2)cc1 (stereo not drawn) ?
MrgX1 ag: inactive; MrgX1 antagonist: -4.96; MrgX1 PAM: inactive; RGS4 inh: inactive; RGS4 pot: inactive; MrgX1 antag conf: 78.5%; HEK293 Ca flux: inactive; HEK293 Ca counter: inactive; HEK293 Ca cntr2: inactive

What do the screens show for `O=C(O)c1ccc(/C=N/Nc2ccc(C(F)(F)F)cn2)cc1`?
RGS4 inh: inactive; RGS4 pot: inactive; PHOSPHO1 inh: inactive

What do the screens show for `O=C(NC1=NCCS1)c1cccc(S(=O)(=O)N2CCc3ccccc32)c1`?
MrgX1 ag: inactive; MrgX1 antagonist: -4.94; MrgX1 PAM: inactive; RGS4 inh: inactive; RGS4 pot: inactive; PHOSPHO1 inh: inactive; MrgX1 antag conf: inactive; HEK293 Ca flux: inactive; HEK293 Ca counter: inactive; HEK293 Ca cntr2: inactive

What do the screens show for `O=C(Nc1cccc(F)c1)Nc1cccc(Cl)c1`?
MrgX1 ag: inactive; MrgX1 antagonist: -5.1; MrgX1 PAM: inactive; RGS4 inh: inactive; RGS4 pot: inactive; PHOSPHO1 inh: inactive; MrgX1 antag conf: 65%; HEK293 Ca flux: inactive; HEK293 Ca counter: inactive; HEK293 Ca cntr2: inactive

Results for CN(C(=O)COC(=O)c1cccnc1Nc1cccc(C(F)(F)F)c1)C1CCS(=O)(=O)C1 (stereo not drawn) ?
MrgX1 ag: inactive; MrgX1 antagonist: -5.7; MrgX1 PAM: inactive; RGS4 inh: inactive; RGS4 pot: inactive; PHOSPHO1 inh: inactive; MrgX1 antag conf: inactive; HEK293 Ca flux: inactive; HEK293 Ca counter: inactive; HEK293 Ca cntr2: inactive

What do the screens show for `OC[C@H]1O[C@@H](O[C@@H]2[C@@H](CO)O[C@@](O)(CO)[C@H]2O)[C@H](O)[C@@H](O)[C@H]1O`?
MrgX1 ag: inactive; MrgX1 antagonist: inactive; MrgX1 PAM: inactive; RGS4 inh: inactive; RGS4 pot: inactive

Results for CCn1ccnc1[C@@H]1C[C@H]2CN(c3ccccc3OC)C(=O)[C@]23CCCN13 ?
MrgX1 ag: inactive; MrgX1 antagonist: inactive; MrgX1 PAM: inactive; RGS4 inh: inactive; RGS4 pot: inactive; PHOSPHO1 inh: inactive

What do the screens show for `OCc1nc2ccccc2n1Cc1c(F)cccc1Cl`?
MrgX1 ag: inactive; MrgX1 antagonist: inactive; MrgX1 PAM: inactive; RGS4 inh: inactive; RGS4 pot: inactive; PHOSPHO1 inh: inactive

How did Cc1cc(OCCN2CC(C)OC(C)C2)ccc1[N+](=O)[O-] (stereo not drawn) do in these assays?
MrgX1 ag: inactive; MrgX1 antagonist: inactive; MrgX1 PAM: inactive; RGS4 inh: inactive; RGS4 pot: inactive; PHOSPHO1 inh: inactive

Results for CC(C)(C)OC(=O)NCCCC[C@@H](C(=O)NCCCCCCCCCCC(=O)N1CCN(C(=O)OC(C)(C)C)CC1)n1cc(CCO)nn1 ?
MrgX1 ag: inactive; MrgX1 antagonist: inactive; MrgX1 PAM: inactive

Results for COc1ccc(CN(C)S(=O)(=O)c2nnc(NC(=O)c3cccc(C)c3)s2)cc1OC ?
MrgX1 ag: inactive; MrgX1 antagonist: inactive; MrgX1 PAM: inactive; RGS4 inh: inactive; RGS4 pot: inactive; PHOSPHO1 inh: inactive
